Data: ChEMBL document CHEMBL1137704, “Photodynamic inactivation of Candida albicans sensitized by tri- and tetra-cationic porphyrin derivatives” (Eur J Med Chem, 2009)
Activity calls are given as the source filed them. No cut-off for these calls is given here.

Tests used:
Candida albicans [1] = test: Drug uptake in Candida albicans PC31 at 10^6 CFU/ml cellular density assessed per 10^6 cells at 1 uM after 30 mins by fluorescence emission analysis; type: ADME, organism-based; conditions: in vivo, 0.5 h
Outline: (§1)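 Stationary-phase yeast (overnight Sabouraud broth, 37 °C) washed into 10 mM PBS pH 7.0, 2 mL suspensions incubated with sensitizer in the dark at 37 °C. Cells pelleted, resuspended in 2% aqueous SDS, kept overnight at 4 °C, sonicated 30 min. Porphyrin quantified by fluorescence (exc 418, em 650 nm) against SDS calibration standards, normalized to total cell number. Three separate experiments.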

Candida albicans [2] = test: Phototoxicity against Candida albicans PC31 in PBS at 10^6 CFU/ml cellular density at 5 uM after 30 mins in dark at 37 deg C; type: functional, organism-based
Outline: (§2)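 Overnight stationary-phase cells in 10 mM PBS pH 7.0 (2 mL) were dark-incubated with porphyrin for 30 min at 37 °C, then exposed to a 150 W slide-projector lamp filtered through 2.5 cm of water. Dark and light-only controls were included. Survivors were counted as CFU after serial dilution, plating in triplicate on Sabouraud agar and ~48 h at 37 °C. Three separate experiments.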

Candida albicans [3] = test: Phototoxicity against Candida albicans PC31 in PBS at 10^6 CFU/ml cellular density pretreated for 30 mins irradiated with visible light for 15 mins; type: functional, organism-based; outline: as §2
Candida albicans [4] = test: Phototoxicity against Candida albicans PC31 in PBS at 10^6 CFU/ml cellular density assessed as cellular inactivation at 5 uM after 30 mins irradiated with visible light for 30 mins; type: functional; outline: as §2
Candida albicans [5] = test: Drug uptake in Candida albicans PC31 at 10^7 CFU/ml cellular density assessed per 10^6 cells at 5 uM after 30 mins by fluorescence emission analysis; type: ADME, organism-based; conditions: in vivo, 0.5 h; outline: as §1
Candida albicans [6] = test: Drug uptake in Candida albicans PC31 at 10^6 CFU/ml cellular density assessed per 10^6 cells at 5 uM after 30 mins by fluorescence emission analysis; type: ADME, organism-based; conditions: in vivo, 0.5 h; outline: as §1
Candida albicans [7] = test: Drug uptake in Candida albicans PC31 at 10^8 CFU/ml cellular density assessed per 10^6 cells at 5 uM after 30 mins by fluorescence emission analysis; type: ADME, organism-based; conditions: in vivo, 0.5 h; outline: as §1
Candida albicans [8] = test: Phototoxicity against Candida albicans PC31 in PBS at 10^6 CFU/ml cellular density assessed as cellular inactivation at 5 uM after 30 mins irradiated with visible light for 5 mins; type: functional; outline: as §2
Candida albicans [9] = test: Phototoxicity against Candida albicans PC31 in PBS at 10^7 CFU/ml cellular density assessed as cellular inactivation at 5 uM after 30 mins irradiated with visible light for 30 mins; type: functional; outline: as §2

| Drug uptake (Candida albicans [1]) | Drug uptake (Candida albicans [5]) | Drug uptake (Candida albicans [6]) | Drug uptake (Candida albicans [7]) | SMILES | Activity (Candida albicans [2]) | Activity (Candida albicans [3]) | Activity (Candida albicans [4]) | Activity (Candida albicans [8]) | Activity (Candida albicans [9]) |
| --- | --- | --- | --- | --- | --- | --- | --- | --- | --- |
| 0.03 nmol | – | – | – | O=S(=O)([O-])c1ccc(-c2c3nc(c(-c4ccc(S(=O)(=O)[O-])cc4)c4ccc([nH]4)c(-c4ccc(S(=O)(=O)[O-])cc4)c4ccc([nH]4)c(-c4ccc(S(=O)(=O)[O-])cc4)c4nc2C=C4)C=C3)cc1.[Na+].[Na+].[Na+].[Na+] | inactive | Dose-dependent effect | inactive | – | – |
| 0.32 nmol | 0.12 nmol | 1.48 nmol | 0.01 nmol | C[N+](C)(C)c1ccc(-c2c3nc(c(-c4ccc([N+](C)(C)C)cc4)c4ccc([nH]4)c(-c4ccc([N+](C)(C)C)cc4)c4nc(c(-c5ccc(C(F)(F)F)cc5)c5ccc2[nH]5)C=C4)C=C3)cc1.[I-].[I-].[I-] | – | – | >99.9994% | 99.99% | 99.9% |
